Measured values taken from ChEMBL document CHEMBL3112476, “Inhibition of IκB kinase-β and IκB kinase-α by heterocyclic adamantyl arotinoids” (Bioorg Med Chem, 2014).

Key:
Jurkat = assay: Induction of apoptosis in human Jurkat cells assessed as activation of DEVDase at 5 uM after 4 hrs by fluorometric assay relative to control; format: functional
Procedure, shortened: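 Jurkat cells (20,000/well, 0.5% FBS RPMI) were treated 4 h with 5 µM compound and lysed 15 min in PIPES pH 7 buffer with NP-40, cytochalasin B and protease inhibitors. An equal volume of 2× caspase buffer containing 100 µM Ac-DEVD-AFC was added. AFC fluorescence (ex 390/em 510 nm) was read every 2 min for 1 h at 37 °C; the linear slope was taken as activity, expressed as fold over DMSO control. Data: 2 experiments, triplicate.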

[1] = Cytotoxicity against human Jurkat T cells assessed as cell viability at 4 uM after 24 hrs by CellTiter-Glo assay relative to control; format: functional; conditions: read-out: Activity
Procedure, shortened: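 Jurkat cells in 0.5% FBS RPMI were exposed to 4 µM compound or 0.1% DMSO for 24 h. Viability was read as ATP by CellTiter-Glo luminescence and expressed as percent of solvent control; below 60% counted as cell killing. Data: three experiments, triplicate.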

[2] = target: T1, Inhibitor of nuclear factor kappa-B kinase subunit alpha (Homo sapiens) (UniProt O15111); assay: Inhibition of recombinant IKKalpha (unknown origin) using ulight-IkappaomegaBalpha as substrate at 20 uM after 2 hrs by LANCE ultra TR-FRET assay relative to control
T1 sequence (whole entry): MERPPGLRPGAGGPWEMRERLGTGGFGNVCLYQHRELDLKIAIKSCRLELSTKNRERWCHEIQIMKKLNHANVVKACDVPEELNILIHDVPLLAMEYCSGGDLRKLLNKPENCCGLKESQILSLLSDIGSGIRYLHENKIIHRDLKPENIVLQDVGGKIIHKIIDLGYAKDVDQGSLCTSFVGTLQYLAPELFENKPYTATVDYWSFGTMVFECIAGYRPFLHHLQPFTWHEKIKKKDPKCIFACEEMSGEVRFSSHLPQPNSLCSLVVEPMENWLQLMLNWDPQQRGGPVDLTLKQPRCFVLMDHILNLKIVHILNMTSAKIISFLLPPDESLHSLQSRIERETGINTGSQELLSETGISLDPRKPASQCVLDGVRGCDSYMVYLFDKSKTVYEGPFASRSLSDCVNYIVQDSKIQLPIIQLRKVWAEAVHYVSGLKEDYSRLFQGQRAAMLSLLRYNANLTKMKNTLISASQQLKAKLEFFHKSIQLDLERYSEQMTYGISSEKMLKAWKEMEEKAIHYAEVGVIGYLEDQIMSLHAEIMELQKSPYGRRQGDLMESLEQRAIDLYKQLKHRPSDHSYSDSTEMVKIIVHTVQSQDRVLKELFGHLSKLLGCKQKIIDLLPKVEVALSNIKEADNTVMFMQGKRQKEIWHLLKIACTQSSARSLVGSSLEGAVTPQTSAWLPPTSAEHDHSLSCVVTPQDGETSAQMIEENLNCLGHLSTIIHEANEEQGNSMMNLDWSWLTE
Procedure, shortened: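 Recombinant IKKα (4 nM), IKKβ (1 nM) or IKKε (2 nM) in 50 mM Hepes pH 7.4, 10 mM MgCl2, 1 mM EGTA, 2 mM DTT, 0.01% Tween-20. Substrate was 50 nM ULight-IκBα (IKKα/β) or ULight-rpS6 (IKKε); ATP was 1.25 µM (α/β) or 5 µM (ε). Compound was tested at 20 µM. Incubation was 1 h (IKKβ) or 2 h (IKKα/ε) at room temperature, stopped with 20 mM EDTA plus 2 nM Eu-anti-phospho antibody, then TR-FRET 665/615 nm. Results are percent inhibition versus solvent; 3–4 experiments, triplicate.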

[3] = target: T2, Inhibitor of nuclear factor kappa-B kinase subunit epsilon (Homo sapiens) (UniProt Q14164); assay: Inhibition of recombinant IKKepsilon (unknown origin) using ulight-rpS6 as substrate at 20 uM after 2 hrs by LANCE ultra TR-FRET assay relative to control
T2 sequence (whole entry): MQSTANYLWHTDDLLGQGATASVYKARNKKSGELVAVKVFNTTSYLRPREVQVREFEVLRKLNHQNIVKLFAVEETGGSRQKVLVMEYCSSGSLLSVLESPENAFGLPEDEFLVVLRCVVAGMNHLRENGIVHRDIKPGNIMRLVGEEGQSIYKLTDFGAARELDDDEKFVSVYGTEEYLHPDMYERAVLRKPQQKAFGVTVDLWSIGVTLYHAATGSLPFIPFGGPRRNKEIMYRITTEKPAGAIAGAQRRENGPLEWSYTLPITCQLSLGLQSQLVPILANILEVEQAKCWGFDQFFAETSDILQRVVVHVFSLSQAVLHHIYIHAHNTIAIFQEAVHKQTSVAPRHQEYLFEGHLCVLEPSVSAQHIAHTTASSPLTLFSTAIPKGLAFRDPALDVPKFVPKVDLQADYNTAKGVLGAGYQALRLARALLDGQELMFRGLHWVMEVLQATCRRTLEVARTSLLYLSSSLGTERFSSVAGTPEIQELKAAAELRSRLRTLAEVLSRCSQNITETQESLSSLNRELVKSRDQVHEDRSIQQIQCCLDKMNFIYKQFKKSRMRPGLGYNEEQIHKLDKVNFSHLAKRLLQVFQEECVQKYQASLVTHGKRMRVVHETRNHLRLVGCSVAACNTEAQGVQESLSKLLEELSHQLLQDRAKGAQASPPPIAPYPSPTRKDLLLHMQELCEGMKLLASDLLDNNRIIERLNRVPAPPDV

[4] = target: T3, Inhibitor of nuclear factor kappa-B kinase subunit beta (Homo sapiens) (UniProt O14920); assay: Inhibition of recombinant IKKbeta (unknown origin) using ulight-IkappaomegaBalpha as substrate at 20 uM after 1 hr by LANCE ultra TR-FRET assay relative to control
T3 sequence (whole entry): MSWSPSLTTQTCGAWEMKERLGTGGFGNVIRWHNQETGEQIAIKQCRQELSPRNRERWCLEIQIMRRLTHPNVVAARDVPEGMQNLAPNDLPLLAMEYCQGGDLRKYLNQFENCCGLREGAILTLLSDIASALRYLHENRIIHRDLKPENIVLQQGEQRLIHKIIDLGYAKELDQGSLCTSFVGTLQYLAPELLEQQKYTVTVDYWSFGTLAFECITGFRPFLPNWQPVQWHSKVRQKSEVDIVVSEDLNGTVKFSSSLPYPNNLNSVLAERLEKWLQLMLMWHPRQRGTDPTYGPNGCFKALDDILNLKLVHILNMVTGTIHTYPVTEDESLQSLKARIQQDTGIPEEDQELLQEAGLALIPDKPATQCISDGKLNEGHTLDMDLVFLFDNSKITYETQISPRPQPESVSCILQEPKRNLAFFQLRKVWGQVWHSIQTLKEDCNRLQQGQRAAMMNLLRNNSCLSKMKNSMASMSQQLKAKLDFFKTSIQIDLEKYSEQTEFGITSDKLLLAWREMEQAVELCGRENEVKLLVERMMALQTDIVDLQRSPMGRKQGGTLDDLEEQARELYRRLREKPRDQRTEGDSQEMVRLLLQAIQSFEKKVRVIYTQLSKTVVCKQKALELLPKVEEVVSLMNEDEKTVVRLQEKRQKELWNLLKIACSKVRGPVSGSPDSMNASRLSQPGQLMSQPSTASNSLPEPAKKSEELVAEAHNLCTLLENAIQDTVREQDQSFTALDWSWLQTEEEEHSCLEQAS

[5] = Cytotoxicity against human Jurkat T cells assessed as cell viability after 24 hrs by CellTiter-Glo assay; format: functional, cell-based
Procedure, shortened: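 Jurkat cells were seeded the day before treatment in RPMI with 0.5% FBS (10,000 cells/well). They were treated in triplicate across an 8-point dose series starting at 10 µM, with DMSO ≤0.1% as solvent control. ATP was measured by CellTiter-Glo luminescence after 24 h; a time-0 reading separated cytostatic from cytotoxic effects. IC50 was fitted from the curve.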

[6] = target: T4, Inhibitor of nuclear factor kappa-B kinase subunit beta (Homo sapiens, UniProt O14920); assay: Inhibition of recombinant IKKbeta (unknown origin) using ulight-IkappaomegaBalpha as substrate after 1 hr by LANCE ultra TR-FRET assay
T4 sequence (O14920 whole entry): T3 sequence (whole entry)

[7] = target: T5, Retinoic acid receptor alpha (Homo sapiens, UniProt P10276); assay: Inverse agonist activity at RARalpha (unknown origin)
T5 sequence (P10276 whole entry): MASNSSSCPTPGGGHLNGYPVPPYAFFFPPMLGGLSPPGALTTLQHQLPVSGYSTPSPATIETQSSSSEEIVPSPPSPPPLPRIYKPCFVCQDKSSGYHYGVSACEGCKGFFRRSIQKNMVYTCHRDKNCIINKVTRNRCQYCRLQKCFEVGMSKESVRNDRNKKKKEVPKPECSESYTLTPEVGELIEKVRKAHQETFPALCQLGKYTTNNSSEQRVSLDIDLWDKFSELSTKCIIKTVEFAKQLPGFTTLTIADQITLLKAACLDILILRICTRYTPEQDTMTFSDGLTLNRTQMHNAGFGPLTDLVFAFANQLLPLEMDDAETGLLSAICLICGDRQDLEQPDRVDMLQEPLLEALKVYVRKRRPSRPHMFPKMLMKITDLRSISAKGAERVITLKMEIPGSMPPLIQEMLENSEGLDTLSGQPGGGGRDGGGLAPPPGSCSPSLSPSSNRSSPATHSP

[8] = target: T6, Retinoic acid receptor alpha (Homo sapiens) (UniProt P10276); assay: Antagonist activity at Gal4-fused RARalpha (unknown origin) transfected in HEK293 cells assessed as ATRA-induced transcriptional activity at 4 uM by luciferase/beta-galactosidase reporter gene assay relative to ATRA-treated control; format: cell-based; set-up: scale not given: the % may be the effect or the level left
T6 sequence (whole entry): T5 sequence (P10276 whole entry)
Procedure, shortened: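 Same Gal4-RARα HEK-293 UAS-luciferase system, stimulated with 0.1 µM atRA alone or with 4 µM compound (40-fold molar excess); 1 µM UVI2024 served as control antagonist. Background-subtracted luciferase was normalized to β-galactosidase and given as percent of atRA-stimulated cells. Data: 2–3 experiments, triplicate.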

[9] = target: T6, Retinoic acid receptor alpha (Homo sapiens); assay: Agonist activity at Gal4-fused RARalpha (unknown origin) transfected in HEK293 cells assessed as induction of transcriptional activity at 4 uM after 6 hrs by luciferase/beta-galactosidase reporter gene assay relative to control; format: cell-based
Procedure, shortened: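 Gal4-RARα or Gal4-RXRα (10 ng) plus 2 ng β-galactosidase vector, calcium phosphate transfection into HEK-293 cells carrying a 5×UAS luciferase reporter. After 16 h, cells were washed and given 5% charcoal-treated FBS medium, then rested 2 h. Stimulation was with 4 µM compound or 0.1% DMSO; controls were 1 µM atRA (RARα) or 1 µM CD3254 (RXRα). Harvest was at 6 h (RARα) or 24 h (RXRα). Luciferase/β-gal ratio was expressed as fold over unstimulated cells. Data: 2 experiments, triplicate.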

[10] = target: T7, Retinoic acid receptor RXR-alpha (Homo sapiens) (UniProt P19793); assay: Antagonist activity at recombinant GST-tagged RXRalpha LBD (unknown origin) assessed as inhibition of CD3254-induced fluorescein labeled D22 coactivator recruitment at 8 uM after 4 hrs by TR-FRET assay
T7 sequence (whole entry): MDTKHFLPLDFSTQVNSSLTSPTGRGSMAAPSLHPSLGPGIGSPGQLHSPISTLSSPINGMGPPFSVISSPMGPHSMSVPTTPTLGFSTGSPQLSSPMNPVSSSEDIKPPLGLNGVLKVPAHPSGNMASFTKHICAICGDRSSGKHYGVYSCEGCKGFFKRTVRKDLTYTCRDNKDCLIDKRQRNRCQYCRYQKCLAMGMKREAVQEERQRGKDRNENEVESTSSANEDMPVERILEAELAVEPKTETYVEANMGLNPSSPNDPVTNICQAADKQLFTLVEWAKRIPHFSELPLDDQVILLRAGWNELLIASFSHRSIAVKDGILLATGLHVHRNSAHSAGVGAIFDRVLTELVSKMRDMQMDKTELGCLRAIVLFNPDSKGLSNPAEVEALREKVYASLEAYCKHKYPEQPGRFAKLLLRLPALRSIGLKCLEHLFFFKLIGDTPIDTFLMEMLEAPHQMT
Procedure, shortened: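 GST-RXRα LBD (5 nM) was incubated at room temperature with 150 nM fluorescein-D22 peptide in pH 7.4 Hepes binding buffer containing DTT, with a suboptimal concentration of CD3254 plus test ligand (≤1% DMSO). Terbium anti-GST antibody (2 nM) was the donor. The 520/495 nm TR-FRET ratio was read after 4 h and expressed as Delta F% versus controls lacking GST-RXRα.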

Compound	inhibition [2]	inhibition [3]	inhibition [4]	IC50 [6]	IC50 [7]	Activity [8]	fold change (FC) [9]	fold change (FC) (Jurkat)	viability at 4 µM [1]	IC50 [5]	inhibition [10]
O=C(O)/C=C/c1ccc(-c2ccc(O)c(C34CC5CC(CC(C5)C3)C4)c2)c(Cl)c1	41.3%	24.1%	40.6%	–	–	–	–	74.3	6.6%	–	–
CC1(C)CC=C(C#Cc2ccccc2)c2cc(/C=C/c3ccc(C(=O)O)cc3)ccc21	–	–	–	–	0.114 µM	7.1%	1.3	–	–	–	–
CCCCCOc1cc2c(cc1-c1cc(/C=C/C(=O)O)ccc1O)C(C)(C)CCC2(C)C	–	–	–	–	–	–	–	–	–	–	25%

Further lines, with some results ahead:

inhibition [2]	inhibition [3]	inhibition [4]	IC50 [6]	IC50 [7]	Activity [8]	fold change (FC) [9]	Compound	fold change (FC) (Jurkat)	viability at 4 µM [1]	IC50 [5]	inhibition [10]
56.3%	15.8%	43.9%	11.8 µM	–	–	–	COCCOCOc1ccc(C(=O)/C=C/c2ccc(C(=O)O)cc2)cc1C12CC3CC(CC(C3)C1)C2	20.7	28.5%	3.33 µM	–
5%	14.4%	0%	–	–	–	–	CC(=O)NCCCOc1cc(/C=C/C(=O)O)ccc1-c1ccc(O)c(C23CC4CC(CC(C4)C2)C3)c1	6.1	42.7%	–	–
